Reference: ChEMBL document CHEMBL1275449, “Potent in vitro antifungal activities of naturally occurring acetylenic acids” (Antimicrob Agents Chemother, 2008)
Converted amounts (≈) assume the structure as drawn.

Key:
Aspergillus flavus = experiment: Antifungal activity against Aspergillus flavus ATCC 204304 after 48 h by CLSI method; conditions: ATCC 204304, 48 h
Candida parapsilosis = experiment: Antifungal activity against Candida parapsilosis ATCC 22019 after 48 hrs by CLSI method; assay type: functional, organism-based; conditions: Lodderomyces parapsilosis, ATCC 22019, 48 h
Outline: (§1)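 Yeast suspensions made from 3-5 colonies off 24-72 h SD agar plates in saline. They were diluted by OD630 standard curve in RPMI 1640 (0.2% dextrose, 0.03% glutamine, 0.165 M MOPS, pH 7.0) to 1.5 × 10³ CFU/ml. Twofold dilutions (11 concentrations, 20% DMSO-saline) run in duplicate. OD530 read before and after 35°C, 48 h. Line values are top test concentrations; no-growth endpoints give MIC/MFC.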

Aspergillus niger = experiment: Antifungal activity against Aspergillus niger ATCC 16404 after 48 h by CLSI method; conditions: ATCC 16404, 48 h
Candida albicans [1] = experiment: Antifungal activity against Fluconazole resistant Candida albicans clinical isolate 1 after 48 hrs by CLSI method; assay type: functional, organism-based
Outline: (§2)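 CLSI broth microdilution. Colonies from 24–72 h SD agar suspended in saline and sized by OD630 standard curve. Inoculum 1.5 × 10³ CFU/ml (final) in RPMI 1640 (0.2% dextrose, 0.03% glutamine, 0.165 M MOPS, pH 7.0). Twofold dilutions (11 levels) from 20% DMSO-saline, in duplicate. 35°C for 48 h, OD530 read before and after. IC50 fitted from % growth. MIC: no detectable growth. MFC: subculture onto SD agar.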

SK-MEL = experiment: Cytotoxicity against human SK-MEL cells up to 32 uM by neutral red method; assay type: cell-based
Outline: (§3)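 Neutral red uptake cytotoxicity, top concentration 32 μM.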

Candida albicans [2] = experiment: Antifungal activity against Candida albicans ATCC 60193 after 48 hrs by CLSI method; assay type: functional, organism-based; conditions: ATCC 60193, 48 h
Outline: as §2

Trichophyton rubrum [3] = experiment: Antifungal activity against Trichophyton rubrum ATCC 10218 by CLSI method; assay type: functional, organism-based
Outline: (§4)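 Growth scraped from 1- to 6-week-old potato dextrose slants and filtered through Miracloth. Diluted in 5% Alamar blue-RPMI 1640 (MOPS pH 7.0) to 2.7 × 10⁴ CFU/ml. Eleven twofold dilutions in duplicate. Fluorescence at 544 nm excitation/590 nm emission read before and after 35°C, 5 days. IC50 fitted from percent growth. MIC taken as no detectable growth; MFC from clear or blue wells plated on PD agar.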

[4] = tested on: Trichophyton mentagrophytes; experiment: Antifungal activity against Trichophyton mentagrophytes ATCC MYA-4439 by CLSI method; assay type: functional, organism-based
Outline: as §4

SK-OV-3 = experiment: Cytotoxicity against human SKOV3 cells up to 32 uM by neutral red method; assay type: cell-based
Outline: as §3

Aspergillus fumigatus [5] = experiment: Antifungal activity against Aspergillus fumigatus ATCC 204305 after 48 h by CLSI method; conditions: ATCC 204305, 48 h
BT-549 = experiment: Cytotoxicity against human BT549 cells up to 32 uM by neutral red method; assay type: cell-based
Outline: as §3

Candida albicans [6] = experiment: Antifungal activity against Candida albicans ATCC 14053 after 48 hrs by CLSI method; assay type: functional, organism-based; conditions: ATCC 14053, 48 h
Outline: as §2

Candida albicans [7] = experiment: Antifungal activity against Candida albicans ATCC 32354 after 48 hrs by CLSI method; assay type: functional, organism-based; conditions: ATCC 32354, 48 h
Outline: as §2

Candida tropicalis = experiment: Antifungal activity against Candida tropicalis ATCC 750 after 48 hrs by CLSI method; assay type: functional, organism-based; conditions: ATCC 750, 48 h
Outline: as §1

Aspergillus fumigatus [8] = experiment: Antifungal activity against Aspergillus fumigatus ATCC 90906 after 48 h by CLSI method; conditions: ATCC 90906, 48 h
LLC-PK1 = experiment: Cytotoxicity against pig LLC-PK1 cells up to 32 uM by neutral red method; assay type: cell-based, Sus scrofa
Outline: as §3

[9] = tested on: Trichophyton mentagrophytes; experiment: Antifungal activity against Trichophyton mentagrophytes ATCC 9533 by CLSI method; assay type: functional, organism-based
Outline: as §4

Candida albicans [10] = experiment: Antifungal activity against Fluconazole resistant Candida albicans clinical isolate 17 after 48 hrs by CLSI method; assay type: functional, organism-based
Outline: as §2

KB = experiment: Cytotoxicity against human KB cells up to 32 uM by neutral red method; assay type: cell-based
Outline: as §3

Candida albicans [11] = experiment: Antifungal activity against Candida albicans ATCC 90028 after 48 hrs by CLSI method; assay type: functional, organism-based; conditions: ATCC 90028, 48 h
Outline: as §2

Pichia kudriavzevii = experiment: Antifungal activity against Candida krusei ATCC 6258 after 48 hrs by CLSI method; assay type: functional, organism-based; conditions: ATCC 6258, 48 h
Outline: (§5)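 Candida inocula came from 24–72-h SD agar colonies suspended in saline. They were diluted by OD630 standard curve into RPMI 1640 (0.2% dextrose, 0.03% glutamine, 0.165 M MOPS, pH 7.0) to 1.5 × 10³ CFU/ml. Compounds were run as 11 twofold dilutions in 20% DMSO-saline, in duplicate, at 35°C for 48 h, with OD530 read before and after. Percent growth at the top concentration, IC50, MIC, and MFC (SD agar plating) were derived.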

Vero = experiment: Cytotoxicity against African green monkey Vero cells up to 32 uM by neutral red method; assay type: cell-based; conditions: chlorocebus sabaeus
Outline: as §3

Trichophyton rubrum [12] = experiment: Antifungal activity against Trichophyton rubrum ATCC MYA-4438 by CLSI method; assay type: functional, organism-based
Outline: as §4

Cryptococcus neoformans [13] = experiment: Antifungal activity against Cryptococcus neoformans ATCC 90113 after 72 hrs by CLSI method; assay type: functional, organism-based; conditions: ATCC 90113, 72 h
Outline: (§6)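 SD broth replaced RPMI because growth in RPMI was poor; other CLSI conditions were kept. Inoculum was 1.5 × 10³ CFU/ml from colonies on SD agar, checked by plating. Twofold serial dilutions (11 concentrations) in 20% DMSO-saline were tested in duplicate. OD530 was read before and after incubation at 35°C for 72 h. Percent growth gave IC50; the MIC is the lowest concentration with no detectable growth.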

Candida albicans [14] = experiment: Antifungal activity against Candida albicans ATCC 200955 after 48 hrs by CLSI method; assay type: functional, organism-based; conditions: ATCC 200955, 48 h
Outline: as §2

Cryptococcus neoformans [15] = experiment: Antifungal activity against Cryptococcus neoformans ATCC 66031 after 72 hrs by CLSI method; assay type: functional, organism-based; conditions: ATCC 66031, 72 h
Outline: as §6

Nakaseomyces glabratus = experiment: Antifungal activity against Candida glabrata ATCC 90030 after 48 hrs by CLSI methodCandida glabrata; assay type: functional, organism-based; conditions: ATCC 90030, 48 h
Outline: as §5

CCCCCC#CCC#CCC#CCC#CCCCC(=O)O
IC50 (Aspergillus flavus): > 169000 nM
IC50 (Candida parapsilosis): 5400 nM
MIC (Candida parapsilosis): 63.3 µM (≈ 18.8 µg/mL)
IC50 (Aspergillus niger): 100000 nM
IC50 (Candida albicans [1]): 1700 nM
MIC (Candida albicans [1]): 42.2 µM (≈ 12.5 µg/mL)
Activity (SK-MEL): Non-toxic
IC50 (Candida albicans [2]): 4500 nM
MIC (Candida albicans [2]): 63.3 µM (≈ 18.8 µg/mL)
IC50 (Trichophyton rubrum [3]): 8400 nM
MIC (Trichophyton rubrum [3]): 15.8 µM (≈ 4.68 µg/mL)
IC50 [4]: 6700 nM
MIC [4]: 31.7 µM (≈ 9.4 µg/mL)
Activity (SK-OV-3): Non-toxic
IC50 (Aspergillus fumigatus [5]): 10000 nM
MIC (Aspergillus fumigatus [5]): 84.5 µM (≈ 25 µg/mL)
Activity (BT-549): Non-toxic
IC50 (Candida albicans [6]): 8100 nM
MIC (Candida albicans [6]): 63.3 µM (≈ 18.8 µg/mL)
IC50 (Candida albicans [7]): 4000 nM
MIC (Candida albicans [7]): 31.7 µM (≈ 9.4 µg/mL)
IC50 (Candida tropicalis): 27700 nM
IC50 (Aspergillus fumigatus [8]): 13300 nM
MIC (Aspergillus fumigatus [8]): 84.5 µM (≈ 25 µg/mL)
Activity (LLC-PK1): Non-toxic
IC50 [9]: 14200 nM
MIC [9]: 21.1 µM (≈ 6.25 µg/mL)
IC50 (Candida albicans [10]): 3500 nM
MIC (Candida albicans [10]): 42.2 µM (≈ 12.5 µg/mL)
Activity (KB): Non-toxic
IC50 (Candida albicans [11]): 5000 nM
MIC (Candida albicans [11]): 42.2 µM (≈ 12.5 µg/mL)
IC50 (Pichia kudriavzevii): > 169000 nM
Activity (Vero): Non-toxic
IC50 (Trichophyton rubrum [12]): 2900 nM
MIC (Trichophyton rubrum [12]): 31.7 µM (≈ 9.4 µg/mL)
IC50 (Cryptococcus neoformans [13]): > 169000 nM
IC50 (Candida albicans [14]): 2000 nM
MFC (Candida albicans [14]): 21.1 µM (≈ 6.25 µg/mL)
MIC (Candida albicans [14]): 5.3 µM (≈ 1.57 µg/mL)

CC(=O)N1CCN(c2ccc(OCC3COC(Cn4ccnc4)(c4ccc(Cl)cc4Cl)O3)cc2)CC1 (stereo not drawn) [KETOCONAZOLE]
IC50 (Aspergillus flavus): 2800 nM
MIC (Aspergillus flavus): 4.7 µM (≈ 2.5 µg/mL)
IC50 (Candida parapsilosis): 40 nM
MIC (Candida parapsilosis): 0.13 µM (≈ 0.0691 µg/mL)
IC50 (Aspergillus niger): 6000 nM
MIC (Aspergillus niger): 9.4 µM (≈ 5 µg/mL)
IC50 (Candida albicans [1]): < 10 nM
MIC (Candida albicans [1]): 0.1 µM (≈ 0.0531 µg/mL)
IC50 (Candida albicans [2]): 10 nM
MIC (Candida albicans [2]): 0.02 µM (≈ 0.0106 µg/mL)
IC50 (Trichophyton rubrum [3]): 20 nM
MIC (Trichophyton rubrum [3]): 0.04 µM (≈ 0.0213 µg/mL)
IC50 [4]: 100 nM
MIC [4]: 0.7 µM (≈ 0.372 µg/mL)
IC50 (Aspergillus fumigatus [5]): 2700 nM
MIC (Aspergillus fumigatus [5]): 4.7 µM (≈ 2.5 µg/mL)
IC50 (Candida albicans [6]): 10 nM
MIC (Candida albicans [6]): 0.02 µM (≈ 0.0106 µg/mL)
IC50 (Candida albicans [7]): 10 nM
MIC (Candida albicans [7]): 0.03 µM (≈ 0.0159 µg/mL)
IC50 (Candida tropicalis): 40 nM
MIC (Candida tropicalis): 0.19 µM (≈ 0.101 µg/mL)
IC50 (Cryptococcus neoformans [15]): 20 nM
MFC (Cryptococcus neoformans [15]): 0.59 µM (≈ 0.314 µg/mL)
MIC (Cryptococcus neoformans [15]): 0.15 µM (≈ 0.0797 µg/mL)
IC50 (Aspergillus fumigatus [8]): 3200 nM
MIC (Aspergillus fumigatus [8]): 7.1 µM (≈ 3.77 µg/mL)
IC50 [9]: 200 nM
MIC [9]: 0.4 µM (≈ 0.213 µg/mL)
IC50 (Candida albicans [10]): 300 nM
IC50 (Nakaseomyces glabratus): 700 nM
MIC (Nakaseomyces glabratus): 4.7 µM (≈ 2.5 µg/mL)
IC50 (Candida albicans [11]): < 10 nM
MIC (Candida albicans [11]): 0.01 µM (≈ 0.00531 µg/mL)
IC50 (Pichia kudriavzevii): 400 nM
MIC (Pichia kudriavzevii): 1.1 µM (≈ 0.585 µg/mL)
IC50 (Trichophyton rubrum [12]): 10 nM
MIC (Trichophyton rubrum [12]): 0.08 µM (≈ 0.0425 µg/mL)
IC50 (Cryptococcus neoformans [13]): 100 nM
MFC (Cryptococcus neoformans [13]): 1.2 µM (≈ 0.638 µg/mL)
MIC (Cryptococcus neoformans [13]): 0.3 µM (≈ 0.159 µg/mL)
IC50 (Candida albicans [14]): < 10 nM
MIC (Candida albicans [14]): 0.01 µM (≈ 0.00531 µg/mL)
